# From PubChem BioAssay
# TAAR1 antagonist: human TAAR1 antagonists, primary screen, Fluo-8 calcium fluorescence, CHO RD-HGA16 cells; Trace amine-associated receptor 1 (Homo sapiens), Q96RJ0; antagonist; inhibition, % at 3 µM; hit rate 1.5% among 360,000;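 active means inhibition above a per-plate cutoff, the mean inhibition of test compounds on that plate plus 3 SD, cut at about 49% in these data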;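 further: 0% = DMSO plus EC80 beta-PEA response and 100% = DMSO alone without agonist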
# Target sequence (Q96RJ0 whole entry, looked up): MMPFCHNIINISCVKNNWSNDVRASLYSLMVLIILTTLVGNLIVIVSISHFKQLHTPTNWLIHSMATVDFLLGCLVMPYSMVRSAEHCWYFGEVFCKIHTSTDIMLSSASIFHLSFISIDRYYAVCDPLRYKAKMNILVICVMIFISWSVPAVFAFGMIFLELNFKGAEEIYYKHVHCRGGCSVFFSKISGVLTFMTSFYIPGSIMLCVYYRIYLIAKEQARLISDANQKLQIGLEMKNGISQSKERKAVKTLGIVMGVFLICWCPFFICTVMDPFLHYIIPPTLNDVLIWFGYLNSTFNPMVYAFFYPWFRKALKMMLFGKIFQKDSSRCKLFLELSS
#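 Assay system: CHO-derived RD-HGA16 cells stably expressing human TAAR1 plus Gα16. Timing: 140 s kinetic read after compound, 140 s after agonist. Technique: kinetic Fluo-8 calcium fluorescence measurement. Measure: % inhibition of agonist calcium response.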
# GPR7 antag: GPR7 receptor antagonists, primary screen, cell-based, fluorescence, single concentration | Neuropeptides B/W receptor type 1 (Homo sapiens), P48145 | GPR7-expressing cells, fluorescence antagonist assay | inhibition, % at 4.4 µM | hit rate 1.1% among 290,000 | AID 1861, 2009; in the data active means inhibition above about 16%, passing the limit was not always enough;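 further: cells stimulated with the agonist NPW; 0% = agonist with vehicle and 100% = vehicle without agonist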
# TAAR1 agonist: human TAAR1 agonists, primary screen, Fluo-8 calcium fluorescence, CHO RD-HGA16 cells; Trace amine-associated receptor 1 (Homo sapiens), Q96RJ0; vehicle wells 0%, saturating PEA agonist 100%; activation, % at 3 µM; hit rate 0.99% among 360,000;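 active means activation above the mean activation of all test compounds in the run plus 3 SD, cut at about 38% in these data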
#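 Assay system: CHO-derived RD-HGA16 cells with stable Gα16 and human TAAR1; timing: 17-24 h seeding, 75 min 37 °C dye, 30 min RT; read-out: % activation from peak over basal fluorescence ratio, DMSO-to-PEA scaled; measured by: kinetic Fluo-8 calcium fluorescence; benchmarks: low control DMSO, high control PEA (EC100); doses: 3 µM single concentration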
# CHO parental Ca: ATP-evoked calcium signal inhibitors, parental CHO, primary screen, counter-screen for OX1R antagonist project, cell-based, fluorescence, Fluo-8 calcium dye. parental CHO-K1, ATP-induced calcium, Fluo-8 fluorescence. inhibition, % at 5.6 µM. hit rate 0.63% among 330,000. AID 463079, 2010;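 active means inhibition above that plate's mean sample inhibition plus 3 SD, cut at about 26% in these data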;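 further: 0% = ATP-challenged DMSO wells and 100% = DMSO wells without ATP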
#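 material = parental CHO cells | also added = ATP as calcium-mobilizing challenge | dosing = single point at 5.6 µM | detection = intracellular calcium via Fluo-8 no-wash fluorescent dye | read-out = % inhibition | benchmarks = low control ATP plus DMSO, high control DMSO only | repeats = one well per compound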
# OX1R antag-1: antagonists of human orexin 1 receptor (OX1R). AID 485270, 2010. OX1R-expressing cells, FRET antagonist read-out. hit rate 1.8% among 330,000. inhibition, % at 6.6 µM; in the data active means inhibition mostly above about 38%, no sharp cut-off; inactive means mostly below about 40%;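 further: 0% = agonist challenge alone and 100% = reference antagonist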
# OX1R antag-2: OX1R (HCRTR1) antagonists, primary screen, fluorescence, CHO/OX1R cells, Fluo-8 calcium, orexin A. Fluo-8 calcium fluorescence. Orexin/Hypocretin receptor type 1 (Homo sapiens), O43613. hit rate 0.43% among 330,000. AID 434989, 2010. inhibition, % at 5 µM;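 active means inhibition above its plate's threshold, mean inhibition of all tested compounds on the plate plus 3 SD, cut at about 37% in these data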;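 further: 0% = orexin A challenge wells and 100% = SB-334867-A antagonist wells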
# OX1R Ca confirm: OX1R (HCRTR1) antagonists, confirmation, fluorescence, CHO/OX1R cells, Fluo-8 calcium, orexin A. inhibition, % at 5 µM. AID 492963, 2010. hit rate 38% among 1,100. shares compounds with OX1R antag-2. orexin A calcium Fluo-8 fluorescence; in the data active means inhibition above about 29%;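 further: 0% = agonist challenge alone and 100% = reference antagonist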
# CHO Ca counter: ATP-evoked calcium inhibition in parental CHO, counter-screen for OX1R antagonist project, cell-based, fluorescence, CHO-K1, triplicate | shares compounds with OX1R antag-2 | ATP-induced calcium, Fluo-8 fluorescence | inhibition, % at 5.6 µM | hit rate 9.3% among 1,100 | AID 492965, 2010;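 active means inhibition above a per-plate limit, the mean inhibition of that plate's test compounds plus 3 SD, cut at about 25% in these data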;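 further: 0% = ATP challenge with DMSO and 100% = DMSO without ATP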
# Numbers without * were called inactive; · = not tested or not shown. Rows were chosen to be rich in hits. Some 4.6% of all compounds tested hit in one or more screens of this group.
SMILES,TAAR1 antagonist,GPR7 antag,TAAR1 agonist,CHO parental Ca,OX1R antag-1,OX1R antag-2,OX1R Ca confirm,CHO Ca counter
C[C@H]1COC(=O)[C@@H](Cc2ccc(F)cc2)C/C=C\C[C@H](CC(=O)NCCO)C(=O)N1,8,·,2,1,9,-6,·,·
COC(=O)c1c(-c2ccc(OC)cc2)oc2ccc(-c3ccc(OC)nc3)cc12,12,-7,14,-6,11,-18,·,·
Cc1cc(C)nc(-n2nc(C)cc2NC(=O)CN2CCCC(C)C2)n1 (configuration not stated),-10,-4,11,-16,22,-6,·,·
CC(C)(C)C(=O)/C(=C/c1ccc(Cl)cc1)n1cncn1,-13,-2,-1,·,·,·,·,·
N#CCNC1CC(=O)N(c2ccc(F)cc2)C1=O (configuration not stated),15,-5,2,-10,5,7,·,·
CC1(C)C(=O)OC(c2ccco2)C(C)(C)C1=O (configuration not stated),-5,2,11,2,21,-8,·,·
COc1ccccc1NC(=O)c1oc2ccccc2c1C,0,·,3,·,·,·,·,·
Cc1cc(C)cc(N(CC(=O)Nc2ccc(-c3nc4ccc(C)cc4s3)cc2)S(C)(=O)=O)c1,16,3,-1,-8,-4,37*,-4,0
CC(=O)CSc1cc(-c2ccccc2)nc2ncnn12,-21,-6,4,-13,4,-4,·,·
CCc1ccc(CN(C)C(=O)C2CCC(=O)N(Cc3ccccn3)C2)cc1 (configuration not stated),1,-4,0,-11,12,-9,·,·
CCCn1c(SCC(=O)NCCc2ccccc2)nnc1-c1ccccn1,-15,-14,6,-18,38,-17,·,·
C=CCn1c(SCc2ccc(C#N)cc2)nnc1-c1cccc(Cl)c1,23,-7,2,-11,50,-8,·,·
OCC1(Cc2cccc(Cl)c2)CCCN(Cc2ccc3cc(F)ccc3n2)C1 (configuration not stated),-11,3,1,-30,55,32,33*,-10
COc1ccc(C(C)=O)c2c(O)cccc12,-4,-14,4,-8,61,32,14,-4
O=C(NCc1cccnc1)NC(C(F)(F)F)C(F)(F)F,-11,-12,5,-2,19,1,·,·
Cc1ccc(S(=O)(=O)Cc2ccc(C(=O)N3CCN(Cc4ccccc4)CC3)o2)cc1,-7,0,1,-13,13,-25,·,·
O=C(CSCc1cccc(Cl)c1)N/N=C/c1ccc(OCC(=O)N2CCCCC2)cc1,29,15,7,-23,27,18,·,·
CCN(CC)S(=O)(=O)c1cccc(C(=O)/C=C2/N(C)c3ccccc3C2(C)C)c1,59*,-6,1,13,27,27,0,8
COC(=O)[C@@H](CC(C)C)NS(=O)(=O)N(Cc1ccccc1)[C@@H](CC(C)C)C(=O)OC,50*,·,9,-5,23,47,3,-19
c1ccc(C(c2ccccn2)c2ccccn2)cc1,13,-2,-1,-2,21,-8,·,·
CSc1nsc(N/N=C/c2ccccc2)c1C#N,-10,-14,8,7,12,-10,·,·
